Measured values published in ChEMBL document CHEMBL1127818, “Identification of L-tryptophan derivatives with potent and selective antagonist activity at the NK1 receptor” (J Med Chem, 1994).

Assays:
Neuromedin-K receptor = molecular target: T1, Neuromedin-K receptor (Homo sapiens, UniProt P29371); assay: Affinity to NK3 receptors assayed by displacement of [125I]-Bolton-Hunter labeled eledoisin radioligand
T1 sequence (P29371 whole entry): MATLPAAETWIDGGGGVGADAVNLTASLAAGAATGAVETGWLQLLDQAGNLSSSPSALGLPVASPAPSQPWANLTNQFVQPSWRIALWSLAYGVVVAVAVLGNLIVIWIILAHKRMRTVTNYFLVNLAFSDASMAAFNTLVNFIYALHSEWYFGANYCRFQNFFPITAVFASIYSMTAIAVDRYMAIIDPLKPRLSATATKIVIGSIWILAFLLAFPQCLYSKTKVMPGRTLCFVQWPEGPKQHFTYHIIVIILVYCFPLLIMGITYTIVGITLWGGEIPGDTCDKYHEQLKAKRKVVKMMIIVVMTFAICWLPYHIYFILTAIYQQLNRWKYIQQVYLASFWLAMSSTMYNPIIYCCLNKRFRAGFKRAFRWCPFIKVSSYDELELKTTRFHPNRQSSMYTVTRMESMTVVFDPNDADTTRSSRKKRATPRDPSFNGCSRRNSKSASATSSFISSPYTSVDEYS
Outline: (§1)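 Cloned human NK2 or NK3 receptors stably expressed in CHO cells. Radioligand displacement with [125I]neurokinin A for NK2 and [125I]Bolton-Hunter labeled eledoisin for NK3; IC50 reported.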

Substance-K receptor = molecular target: T2, Substance-K receptor (Homo sapiens, UniProt P21452); assay: Binding affinity to the NK2 receptor assayed by displacement of [125I]-Neurokinin A; outline: as §1
T2 sequence (P21452 whole entry): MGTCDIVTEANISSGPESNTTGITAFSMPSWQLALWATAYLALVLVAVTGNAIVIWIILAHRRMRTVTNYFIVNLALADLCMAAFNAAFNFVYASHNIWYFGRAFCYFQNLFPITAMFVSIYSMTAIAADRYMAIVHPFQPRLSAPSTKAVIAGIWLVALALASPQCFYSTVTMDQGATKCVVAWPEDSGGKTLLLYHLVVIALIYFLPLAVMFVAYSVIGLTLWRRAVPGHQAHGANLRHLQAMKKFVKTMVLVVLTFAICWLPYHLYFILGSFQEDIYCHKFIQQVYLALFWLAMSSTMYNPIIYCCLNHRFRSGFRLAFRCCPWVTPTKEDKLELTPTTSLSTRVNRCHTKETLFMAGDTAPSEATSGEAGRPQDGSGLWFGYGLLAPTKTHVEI

Substance-P receptor = Substance-P receptor (Homo sapiens, UniProt P25103); assay: Binding affinity towards cloned neurokinin 1 receptor, based on the displacement of [125I]-labeled substance P
Substance-P receptor, sequence (P25103 whole entry): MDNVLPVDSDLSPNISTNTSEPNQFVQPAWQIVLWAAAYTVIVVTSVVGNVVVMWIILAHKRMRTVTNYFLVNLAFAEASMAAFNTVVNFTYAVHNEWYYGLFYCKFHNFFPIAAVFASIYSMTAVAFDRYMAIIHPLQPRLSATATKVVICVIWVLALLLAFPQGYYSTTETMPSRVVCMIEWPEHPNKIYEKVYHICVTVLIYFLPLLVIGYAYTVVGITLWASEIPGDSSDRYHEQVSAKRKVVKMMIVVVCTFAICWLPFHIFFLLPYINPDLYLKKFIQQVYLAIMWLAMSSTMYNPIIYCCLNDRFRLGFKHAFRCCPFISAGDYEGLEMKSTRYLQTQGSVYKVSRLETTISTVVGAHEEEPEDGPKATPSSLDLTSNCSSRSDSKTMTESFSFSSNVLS

Cavia porcellus [1] = organism: Cavia porcellus; assay: Inhibitory dose against substance P induced extravasation in the guinea pig; details: read-out: ID50
Cavia porcellus [2] = organism: Cavia porcellus; assay: animal or person; details: po, read-out: Inhibition

SMILES	IC50 (Neuromedin-K receptor)	IC50 (Substance-K receptor)	IC50 (Substance-P receptor)	ED50 (Cavia porcellus [1])	inhibition in vivo at 30 mg/kg (Cavia porcellus [2])
CC(=O)N[C@@H](Cc1ccccc1)C(=O)OCc1cc(C)cc(C)c1	> 5 µM	> 5 µM	0.433 µM	–	–
O=C(N[C@@H](Cc1c[nH]c2ccccc12)C(=O)OCc1ccc(C(F)(F)F)cc1)c1ccccc1	> 5 µM	> 5 µM	2.15 µM	–	–
COC(=O)N[C@@H](Cc1c[nH]c2ccccc12)C(=O)OCc1cc(C)cc(C)c1	> 5 µM	> 5 µM	0.087 µM	–	–
Cc1cc(C)cc(COC(=O)[C@H](Cc2c[nH]c3ccccc23)N(C)C)c1	> 5 µM	> 5 µM	–	–	–
CC(=O)N[C@@H](Cc1cccc2ccccc12)C(=O)OCc1cc(C)cc(C)c1	> 5 µM	> 5 µM	0.153 µM	–	–
O=C(N[C@@H](Cc1c[nH]c2ccccc12)C(=O)OCc1ccccc1Cl)c1ccccc1	> 5 µM	> 5 µM	–	–	–
COc1ccccc1COC(=O)[C@H](Cc1c[nH]c2ccccc12)NC(=O)OC(C)(C)C	> 5 µM	> 5 µM	–	–	–
Cc1cc(C)cc(COC(=O)[C@H](Cc2c[nH]c3ccccc23)NC(=O)OC(C)(C)C)c1	> 5 µM	> 5 µM	–	–	–
O=C(N[C@@H](Cc1c[nH]c2ccccc12)C(=O)OCc1cccc(C(F)(F)F)c1)c1ccccc1	> 5 µM	> 5 µM	0.062 µM	–	–
CCN[C@@H](Cc1c[nH]c2ccccc12)C(=O)OCc1ccccc1	> 5 µM	> 5 µM	–	–	–
N[C@@H](Cc1c[nH]c2ccccc12)C(=O)OCc1ccccc1	> 5 µM	> 5 µM	–	–	–
Cc1cc(C)cc(COC(=O)[C@@H](N)Cc2c[nH]c3ccccc23)c1	> 5 µM	> 5 µM	–	–	–
O=C(N[C@@H](Cc1c[nH]c2ccccc12)C(=O)OCc1cccc(Cl)c1)c1ccccc1	> 5 µM	> 5 µM	1.05 µM	–	–
COc1ccc(COC(=O)[C@H](Cc2c[nH]c3ccccc23)NC(=O)c2ccccc2)cc1	> 5 µM	> 5 µM	5.5 µM	–	–
CC(=O)N[C@@H](Cc1n[nH]c2ccccc12)C(=O)OCc1cc(C(F)(F)F)cc(C(F)(F)F)c1 (racemic)	> 5 µM	> 5 µM	0.197 µM	–	–

The next lines start with results.

IC50 (Neuromedin-K receptor)	IC50 (Substance-K receptor)	IC50 (Substance-P receptor)	SMILES	ED50 (Cavia porcellus [1])	inhibition in vivo at 30 mg/kg (Cavia porcellus [2])
> 5 µM	> 5 µM	0.103 µM	CNC(=O)N[C@@H](Cc1c[nH]c2ccccc12)C(=O)OCc1cc(C)cc(C)c1	–	–
> 5 µM	> 5 µM	0.76 µM	COc1cccc(COC(=O)[C@H](Cc2c[nH]c3ccccc23)NC(=O)c2ccccc2)c1	–	–
> 5 µM	> 5 µM	0.022 µM	Cc1cc(C)cc(COC(=O)[C@H](Cc2c[nH]c3ccccc23)NC(=O)c2ccccc2)c1	–	–
> 5 µM	> 5 µM	0.243 µM	O=C(N[C@@H](Cc1c[nH]c2ccccc12)C(=O)OCc1ccc(Cl)cc1)c1ccccc1	–	–
> 5 µM	> 5 µM	> 0.1 µM	COc1ccccc1COC(=O)[C@H](Cc1c[nH]c2ccccc12)NC(=O)c1ccccc1	–	–
> 5 µM	> 5 µM	0.138 µM	CC(=O)N[C@@H](Cc1ccc2ccccc2c1)C(=O)OCc1cc(C)cc(C)c1	–	–
> 5 µM	> 5 µM	0.183 µM	O=C(N[C@@H](Cc1c[nH]c2ccccc12)C(=O)OCc1ccccc1C(F)(F)F)c1ccccc1	–	–
> 5 µM	> 5 µM	–	Cc1cc(C)cc(COC(=O)[C@H](Cc2c[nH]c3ccccc23)[N+](C)(C)C)c1	–	–
> 5 µM	> 5 µM	0.0027 µM	O=C(N[C@@H](Cc1c[nH]c2ccccc12)C(=O)OCc1cc(C(F)(F)F)cc(C(F)(F)F)c1)c1ccccc1	–	–
> 5 µM	> 5 µM	–	CC(C)(C)OC(=O)N[C@@H](Cc1c[nH]c2ccccc12)C(=O)OCc1ccccc1	–	–
> 5 µM	> 5 µM	0.03 µM	CC(=O)N[C@@H](Cc1ccc(Cl)c(Cl)c1)C(=O)OCc1cc(C)cc(C)c1 (racemic)	–	–
> 5 µM	> 5 µM	0.008 µM	CC(=O)N[C@@H](Cc1csc2ccccc12)C(=O)OCc1cc(C(F)(F)F)cc(C(F)(F)F)c1 (racemic) [L-709400]	–	–
> 5 µM	> 5 µM	–	Cc1cc(C)cc(COC(=O)C(Cc2c[nH]c3ccccc23)NC(=O)c2ccccc2)c1 (single isomer, unassigned)	–	–
> 5 µM	> 5 µM	–	CC(=O)N[C@@H](Cc1c[nH]c2ccccc12)C(=O)OCc1cc(C)cc(C)c1 [L-708568]	–	–
> 5 µM	> 5 µM	–	CC(=O)N[C@@H](Cc1c[nH]c2ccccc12)C(=O)OCc1cc(C(F)(F)F)cc(C(F)(F)F)c1 [L-732138]	8 mg/kg	22%
